Reference: ChEMBL document CHEMBL1125690, “Quinazoline antifolate thymidylate synthase inhibitors: heterocyclic benzoyl ring modifications” (J Med Chem, 1991)

How the values were obtained:
[1] = target: Thymidylate synthase (Mus musculus, UniProt P07607); assay: In vitro inhibition of partially purified L1210 thymidylate synthase (TS).
[2] = tested on: L1210; assay: In vitro inhibition of L1210 cell growth in culture.; assay type: functional, cell-based; details: Mus musculus
How it was run: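 L1210 mouse leukaemia cells grown in culture. The value reported is the IC50 for inhibition of cell growth.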

Chain of Thymidylate synthase (P07607 whole entry): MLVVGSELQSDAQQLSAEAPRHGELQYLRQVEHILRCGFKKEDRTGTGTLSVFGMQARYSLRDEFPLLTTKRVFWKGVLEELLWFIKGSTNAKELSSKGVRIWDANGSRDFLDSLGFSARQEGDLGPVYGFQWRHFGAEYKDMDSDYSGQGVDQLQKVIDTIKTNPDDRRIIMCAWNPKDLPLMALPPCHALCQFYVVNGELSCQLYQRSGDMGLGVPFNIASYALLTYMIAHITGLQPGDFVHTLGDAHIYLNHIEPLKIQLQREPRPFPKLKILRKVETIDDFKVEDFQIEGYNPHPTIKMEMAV

| IC50 [1] [nM] | IC50 [2] [nM] | SMILES |
| --- | --- | --- |
| 4250 | 1600 | Cc1nc2ccc(CN(C)c3ccc(C(=O)N[C@@H](CCC(=O)O)C(=O)O)cn3)cc2c(=O)[nH]1 |
| 1850 | 400 | CCCN(Cc1ccc2nc(C)nc(O)c2c1)c1ccc(C(=O)N[C@H](CCC(=O)O)C(=O)O)s1 |
| 1360 | 16 | CN(Cc1ccc2nc(CF)nc(O)c2c1)c1ccc(C(=O)N[C@H](CCC(=O)O)C(=O)O)s1 |
| 190 | 20 | Cc1nc(O)c2cc(CN(CCF)c3cnc(C(=O)N[C@H](CCC(=O)O)C(=O)O)s3)ccc2n1 |
|  | 7 | Cc1nc(O)c2cc(CN(C)c3ccc(C(=O)N[C@H](CCC(=O)O)C(=O)O)s3)ccc2n1 |
| 350 | 160 | Cc1nc2ccc(CN(C)c3ccc(C(=O)N[C@@H](CCC(=O)O)C(=O)O)nc3)cc2c(=O)[nH]1 |
| 2340 | 1400 | Cc1nc2ccc(CN(C)c3cnc(C(=O)N[C@@H](CCC(=O)O)C(=O)O)nc3)cc2c(=O)[nH]1 |
| 250 |  | Cc1nc2ccc(CN(C)c3ccc(C(=O)N[C@@H](CCC(=O)O)C(=O)O)cc3)cc2c(=O)[nH]1 |
| 490 | 300 | CN(Cc1ccc2nc(CO)nc(O)c2c1)c1cnc(C(=O)N[C@H](CCC(=O)O)C(=O)O)s1 |
| 1740 | 60 | Cc1nc(O)c2cc(CN(CCCO)c3cnc(C(=O)N[C@H](CCC(=O)O)C(=O)O)s3)ccc2n1 |
| 1200 | 100 | Cc1nc(O)c2cc(CN(CCO)c3ccc(C(=O)N[C@H](CCC(=O)O)C(=O)O)s3)ccc2n1 |
| 3360 | 3000 | Cc1nc(O)c2cc(CN(CCCO)c3ccc(C(=O)N[C@H](CCC(=O)O)C(=O)O)s3)ccc2n1 |
| 24800 | 3000 | Cc1nc(O)c2cc(CNc3ccc(C(=O)N[C@H](CCC(=O)O)C(=O)O)s3)ccc2n1 |
| 580 | 16 | CCN(Cc1ccc2nc(C)nc(O)c2c1)c1ccc(C(=O)N[C@H](CCC(=O)O)C(=O)O)s1 |
| 1680 | 58 | C=CCN(Cc1ccc2nc(C)nc(O)c2c1)c1ccc(C(=O)N[C@H](CCC(=O)O)C(=O)O)s1 |
| 760 | 900 | CCN(Cc1ccc2nc(C)nc(O)c2c1)c1ncc(C(=O)N[C@H](CCC(=O)O)C(=O)O)s1 |
| 420 | 20 | Cc1nc(O)c2cc(CN(CCO)c3cnc(C(=O)N[C@H](CCC(=O)O)C(=O)O)s3)ccc2n1 |

| IC50 [1] [nM] | IC50 [2] [nM] | SMILES |
| --- | --- | --- |
| 1360 | 780 | CN(Cc1ccc2nc(CO)nc(O)c2c1)c1ccc(C(=O)N[C@H](CCC(=O)O)C(=O)O)s1 |
| 760 | 130 | C=CCN(Cc1ccc2nc(C)[nH]c(=O)c2c1)c1ccc(C(=O)N[C@@H](CCC(=O)O)C(=O)O)nc1 |
| 160 | 140 | Cc1nc2ccc(CN(CCF)c3ccc(C(=O)N[C@@H](CCC(=O)O)C(=O)O)nc3)cc2c(=O)[nH]1 |
| 440 | 60 | C#CCN(Cc1ccc2nc(C)nc(O)c2c1)c1ccc(C(=O)N[C@H](CCC(=O)O)C(=O)O)s1 |
| 1070 | 13 | C=CCN(Cc1ccc2nc(C)nc(O)c2c1)c1cnc(C(=O)N[C@H](CCC(=O)O)C(=O)O)s1 |
| 550 | 100 | Cc1nc(O)c2cc(CN(CCF)c3ccc(C(=O)N[C@H](CCC(=O)O)C(=O)O)s3)ccc2n1 |
| 930 | 110 | CCN(Cc1ccc2nc(CF)nc(O)c2c1)c1ccc(C(=O)N[C@H](CCC(=O)O)C(=O)O)s1 |
| 230 | 8 | CCN(Cc1ccc2nc(C)nc(O)c2c1)c1cnc(C(=O)N[C@H](CCC(=O)O)C(=O)O)s1 |
| 7120 | 280 | Cc1nc(O)c2cc(CNc3cnc(C(=O)N[C@H](CCC(=O)O)C(=O)O)s3)ccc2n1 |
| 230 | 8 | C#CCN(Cc1ccc2nc(C)nc(O)c2c1)c1cnc(C(=O)N[C@H](CCC(=O)O)C(=O)O)s1 |
| 150 | 640 | CCN(Cc1ccc2nc(C)[nH]c(=O)c2c1)c1ccc(C(=O)N[C@@H](CCC(=O)O)C(=O)O)nc1 |
| 1030 | 2700 | CCN(Cc1ccc2nc(CO)nc(O)c2c1)c1ccc(C(=O)N[C@H](CCC(=O)O)C(=O)O)s1 |
| 260 |  | CCN(Cc1ccc2nc(C)[nH]c(=O)c2c1)c1ccc(C(=O)N[C@@H](CCC(=O)O)C(=O)O)cc1 |
| 3080 | 200 | Cc1nc(O)c2cc(CN(CC#N)c3ccc(C(=O)N[C@H](CCC(=O)O)C(=O)O)s3)ccc2n1 |
| 220 | 100 | CCN(Cc1ccc2nc(CF)nc(O)c2c1)c1cnc(C(=O)N[C@H](CCC(=O)O)C(=O)O)s1 |
| 420 | 6 | Cc1nc(O)c2cc(CN(C)c3cnc(C(=O)N[C@H](CCC(=O)O)C(=O)O)s3)ccc2n1 |
| 1070 | 670 | O=C(O)CC[C@@H](NC(=O)c1ccc(N(CCF)Cc2ccc3nc(CF)nc(O)c3c2)s1)C(=O)O |

| SMILES | IC50 [1] [nM] | IC50 [2] [nM] |
| --- | --- | --- |
| C#CCN(Cc1ccc2nc(C)[nH]c(=O)c2c1)c1ccc(C(=O)N[C@@H](CCC(=O)O)C(=O)O)nc1 | 40 | 60 |
| CCN(Cc1ccc2nc(C)nc(O)c2c1)c1nnc(C(=O)N[C@H](CCC(=O)O)C(=O)O)s1 | 940 | 2400 |
